Assay results from ChEMBL document CHEMBL4270599, “Synthesis of a 3'-C-ethynyl-β-d-ribofuranose purine nucleoside library: Discovery of C7-deazapurine analogs as potent antiproliferative nucleosides” (Eur J Med Chem, 2018).

How the values were obtained:
L1210 = assay: Antiproliferative activity against mouse L1210 cells after 48 hrs by Coulter counter method; type: functional, cell-based; conditions: L1210, 48 h
Summary of the method: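 Cell count assay in 96-well microtiter plates; (5–7.5) × 10⁴ tumor cells per well plus test compound. Cells proliferated at 37 °C in humidified CO₂-controlled atmosphere, 48 h for murine leukemia L1210, 72 h for human lymphocytic CEM and cervix carcinoma HeLa. Counted by Coulter counter; IC₅₀ is the concentration that inhibits proliferation by 50%.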

HL-60(TB) = assay: Cytotoxicity against human HL-60(TB) cells after 48 hrs by SRB assay; type: functional; conditions: HL-60, 48 h; for GI50: read-out: GI50; for TGI: read-out: TGI; for CC50: read-out: pLC50 (the source's name) (converted)
HT-29 [1] = assay: Cytotoxicity against human HT-29 cells after 48 hrs by SRB assay; type: functional; conditions: HT-29, 48 h; for GI50: read-out: GI50; for CC50: read-out: LC50 (the source's name)
SF-539 = assay: Cytotoxicity against human SF539 cells after 48 hrs by SRB assay; type: functional; conditions: SF-539, 48 h; for GI50: read-out: GI50; for CC50: read-out: LC50 (the source's name); for TGI: read-out: TGI
IGROV-1 = assay: Cytotoxicity against human IGROV1 cells after 48 hrs by SRB assay; type: functional; conditions: IGROV-1, 48 h; for GI50: read-out: GI50
ACHN [2] = assay: Cytotoxicity against human ACHN cells after 48 hrs by SRB assay; type: functional; conditions: for CC50: read-out: pLC50 (the source's name) (converted)
TK-10 = assay: Cytotoxicity against human TK10 cells after 48 hrs by SRB assay; type: functional; conditions: TK-10, 48 h; for GI50: read-out: GI50; for TGI: read-out: TGI
UO-31 = assay: Cytotoxicity against human UO31 cells after 48 hrs by SRB assay; type: functional; conditions: UO-31, 48 h; for GI50: read-out: GI50; for TGI: read-out: TGI; for CC50: read-out: pLC50 (the source's name) (converted)
HOP-62 = assay: Growth inhibition of human HOP62 cells assessed as cell growth at 10^-8 M incubated for 48 hrs by sulforhodamine B assay relative to control; type: functional; conditions: HOP-62, 48 h, read-out: Activity
HCC 2998 = assay: Growth inhibition of human HCC2998 cells assessed as cell growth at 10^-8 M incubated for 48 hrs by sulforhodamine B assay relative to control; type: functional; conditions: HCC 2998, 48 h, read-out: Activity
SNB-75 = assay: Growth inhibition of human SNB75 cells assessed as cell growth at 10^-8 M incubated for 48 hrs by sulforhodamine B assay relative to control; type: functional; conditions: SNB-75, 48 h, read-out: Activity
LOX IMVI = assay: Growth inhibition of human LOXIMVI cells assessed as cell growth at 10^-8 M incubated for 48 hrs by sulforhodamine B assay relative to control; type: functional; conditions: read-out: Activity
UACC-257 = assay: Growth inhibition of human UACC257 cells assessed as cell growth at 10^-8 M incubated for 48 hrs by sulforhodamine B assay relative to control; type: functional; conditions: UACC-257, 48 h, read-out: Activity
OVCAR-5 = assay: Growth inhibition of human OVCAR5 cells assessed as cell growth at 10^-8 M incubated for 48 hrs by sulforhodamine B assay relative to control; type: functional; conditions: OVCAR-5, 48 h, read-out: Activity
KM12 [3] = assay: Growth inhibition of human KM12 cells assessed as cell growth at 10^-7 M incubated for 48 hrs by sulforhodamine B assay relative to control; type: functional; conditions: KM12, 48 h, read-out: Activity
SK-MEL-28 = assay: Growth inhibition of human SK-MEL-28 cells assessed as cell growth at 10^-7 M incubated for 48 hrs by sulforhodamine B assay relative to control; type: functional; conditions: SK-MEL-28, 48 h, read-out: Activity
SN12C = assay: Growth inhibition of human SN12C cells assessed as cell growth at 10^-7 M incubated for 48 hrs by sulforhodamine B assay relative to control; type: functional; conditions: read-out: Activity
HT-29 [4] = assay: Growth inhibition of human HT-29 cells assessed as cell growth at 10^-6 M incubated for 48 hrs by sulforhodamine B assay relative to control; type: functional; conditions: HT-29, 48 h, read-out: Activity
SW-620 = assay: Growth inhibition of human SW620 cells assessed as cell growth at 10^-6 M incubated for 48 hrs by sulforhodamine B assay relative to control; type: functional; conditions: SW-620, 48 h, read-out: Activity
KM12 [5] = assay: Growth inhibition of human KM12 cells assessed as cell growth at 10^-5 M incubated for 48 hrs by sulforhodamine B assay relative to control; type: functional; conditions: KM12, 48 h, read-out: Activity
SR = assay: Growth inhibition of human SR cells assessed as cell growth at 10^-4 M incubated for 48 hrs by sulforhodamine B assay relative to control; type: functional; conditions: read-out: Activity
NCI-H226 = assay: Growth inhibition of human NCI-H226 cells assessed as cell growth at 10^-4 M incubated for 48 hrs by sulforhodamine B assay relative to control; type: functional; conditions: NCI-H226, 48 h, read-out: Activity
ACHN [6] = assay: Growth inhibition of human ACHN cells assessed as cell growth at 10^-4 M incubated for 48 hrs by sulforhodamine B assay relative to control; type: functional; conditions: read-out: Activity
DU-145 = assay: Growth inhibition of human DU145 cells assessed as cell growth at 10^-4 M incubated for 48 hrs by sulforhodamine B assay relative to control; type: functional; conditions: DU-145, 48 h, read-out: Activity
UACC-62 = assay: Growth inhibition of human UACC62 cells assessed as cell growth at 10^-7 M incubated for 48 hrs by sulforhodamine B assay relative to control; type: functional; conditions: UACC-62, 48 h, read-out: Activity
NCI/ADR-RES = assay: Growth inhibition of human NCI/ADR-RES cells assessed as cell growth at 10^-5 M incubated for 48 hrs by sulforhodamine B assay relative to control; type: functional; conditions: read-out: Activity
A498 = assay: Growth inhibition of human A498 cells assessed as cell growth at 10^-6 M incubated for 48 hrs by sulforhodamine B assay relative to control; type: functional; conditions: A498, 48 h, read-out: Activity
[7] = read-out: pLC50 (the source's name) (converted)
[8] = read-out: LC50 (the source's name)

C#C[C@@]1(O)[C@@H](CO)O[C@@H](n2cc(Br)c3c(N)ncnc32)[C@@H]1O
IC50 (L1210): 28 nM
GI50 (HL-60(TB)): 21.8 to 71.6 nM
TGI (HL-60(TB)): 75.7 to 313 nM
CC50 (HL-60(TB)): 5.25 µM
GI50 (HT-29 [1]): 25.8 to 55.9 nM
CC50 (HT-29 [1]): > 100 µM
TGI (HT-29 [1]; read-out: TGI): > 100 µM
TGI (HT-29 [1]; read-out: pTGI (converted)): > 100 µM
GI50 (SF-539): 238 to 372 nM
CC50 (SF-539): 22 to 30.9 µM
TGI (SF-539): 1140 to 2040 nM
GI50 (IGROV-1): 27.8 to 69.9 nM
TGI (IGROV-1; read-out: TGI): 485 nM
CC50 (IGROV-1; [7]): > 100 µM
TGI (IGROV-1; read-out: pTGI (converted)): 490 nM
GI50 (ACHN [2]): 234 nM
CC50 (ACHN [2]): > 100 µM
GI50 (TK-10): 411 to 481 nM
CC50 (TK-10; [8]): > 100 µM
TGI (TK-10): 85.8 to 100 µM
GI50 (UO-31): 115 to 130 nM
TGI (UO-31): 315 to 1500 nM
CC50 (UO-31): > 100 µM
growth at 0.01 µM (HOP-62): 92 to 100%
growth at 0.01 µM (HCC 2998): 86 to 99%
growth at 0.01 µM (SNB-75): 73 to 89%
growth at 0.01 µM (LOX IMVI): 76 to 94%
growth at 0.01 µM (UACC-257): 87 to 100%
growth at 0.01 µM (OVCAR-5): 98 to 99%
growth at 0.1 µM (KM12 [3]): 49 to 53%
growth at 0.1 µM (SK-MEL-28): 77 to 94%
growth at 0.1 µM (SN12C): 31 to 69%
growth at 1 µM (HT-29 [4]): 5 to 8%
growth at 1 µM (SW-620): 4 to 9%
growth at 10 µM (KM12 [5]): 7 to 12%
growth at 100 µM (SR): 2 to 6%
growth at 100 µM (NCI-H226): 23%
growth at 100 µM (ACHN [6]): 7%
growth at 100 µM (DU-145): 8 to 10%
growth at 0.1 µM (UACC-62): 56 to 84%
growth at 10 µM (NCI/ADR-RES): -9%

C#C[C@@]1(O)[C@@H](CO)O[C@@H](n2cc(Cl)c3c(N)ncnc32)[C@@H]1O
IC50 (L1210): 14 nM
GI50 (HL-60(TB)): 34.1 to 84 nM
TGI (HL-60(TB)): 197 to 317 nM
CC50 (HL-60(TB)): > 100 µM
GI50 (HT-29 [1]): 32.2 to 59.1 nM
CC50 (HT-29 [1]): > 100 µM
TGI (HT-29 [1]; read-out: TGI): 0.747 to 100 µM
GI50 (SF-539): 299 to 351 nM
CC50 (SF-539): 21.9 to 33.9 µM
TGI (SF-539): 1300 to 1610 nM
GI50 (IGROV-1): 123 to 145 nM
CC50 (IGROV-1; [8]): > 100 µM
TGI (IGROV-1; read-out: TGI): 475 nM
TGI (IGROV-1; read-out: pTGI (converted)): 479 nM
GI50 (ACHN [2]): 219 nM
CC50 (ACHN [2]): > 100 µM
GI50 (TK-10): 302 to 334 nM
TGI (TK-10): 0.891 to 1.72 µM
CC50 (TK-10; [7]): > 100 µM
GI50 (UO-31): 153 to 173 nM
TGI (UO-31): 472 to 1780 nM
CC50 (UO-31): > 100 µM
growth at 0.01 µM (HOP-62): 88 to 90%
growth at 0.01 µM (HCC 2998): 92 to 99%
growth at 0.01 µM (SNB-75): 84%
growth at 0.01 µM (LOX IMVI): 70 to 84%
growth at 0.01 µM (UACC-257): 87 to 100%
growth at 0.01 µM (OVCAR-5): 95 to 97%
growth at 0.1 µM (KM12 [3]): 55 to 60%
growth at 0.1 µM (SK-MEL-28): 87 to 91%
growth at 0.1 µM (SN12C): 53 to 72%
growth at 1 µM (SW-620): 2 to 7%
growth at 1 µM (A498): -63%
growth at 10 µM (KM12 [5]): 5 to 9%
growth at 100 µM (SR): 2 to 5%
growth at 100 µM (ACHN [6]): 7%
growth at 0.1 µM (UACC-62): 75 to 81%
